From ChEMBL document CHEMBL1649585, “Role of the Mycobacterium tuberculosis P55 efflux pump in intrinsic drug resistance, oxidative stress responses, and growth” (2009) come the findings set out here.

In test [1] the test system is Mycobacterium tuberculosis. Kind of test: Ratio of MIC for wild type Mycobacterium bovis BCG to MIC for Mycobacterium bovis BCG KOP55 harboring inactivated p55 gene. The class given is functional, variant bovis BCG.
The test system of test [2] is Mycobacterium tuberculosis. The test can be described thus: Ratio of MIC for Mycobacterium bovis BCG harboring pPAZ23 carrying p27-p55 operon to MIC for wild-type Mycobacterium bovis BCG. The class given is functional, variant bovis BCG.
Test [3] deals with Mycobacterium tuberculosis. Kind of test: Antimicrobial activity against Mycobacterium bovis BCG harboring pPAZ23 carrying p27-p55 operon by twofold dilution method. The class given is functional. Particulars: variant bovis BCG. The method in brief: (§1)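 Agar MIC: log-phase cultures diluted to 10^5 cells/ml, 10 µl spotted onto Middlebrook 7H10 plates with serial twofold antibiotic dilutions. Visible growth scored after 21 days at 37°C. Triplicate, repeated at least three times.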

The subject of test [4] is Mycobacterium tuberculosis. The test can be described thus: Antimicrobial activity against Mycobacterium bovis BCG by twofold dilution method. Particulars: variant bovis BCG. The class given is functional. The method in brief: as §1
The test system of test [5] is Mycobacterium tuberculosis. Kind of test: Effect on intracellular redox potential in wild-type Mycobacterium bovis BCG assessed as accumulation of formazan at 5 mg/liter after 1 hr by MTT assay. The settings on record: variant bovis BCG. The class given is functional, organism-based. In a few lines:
(§2)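 MTT reduction as an index of intracellular redox potential: cultures at OD600 0.2 treated with drug or solvent for 1 h at 37°C in quadruplicate wells, MTT (2 mg/ml stock) added, 3 h further incubation. Formazan solubilised with 10% SDS, 30 min shaking, absorbance at 600 nm. Repeated at least three independent times.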

In test [6] the test system is Mycobacterium tuberculosis. The test can be described thus: Antimicrobial activity against Mycobacterium bovis BCG by resazurine microtiter assay. The class given is functional. Particulars: variant bovis BCG, Urine. The method in brief:
(§3)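 Resazurin microdilution in liquid medium: serial twofold compound dilutions, plates incubated 8 days at 37°C, then 2 more days after adding resazurin. MIC read from the indicator. Run in triplicate and repeated at least three times.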

In test [7] the test system is Mycobacterium tuberculosis. Kind of test: Antimicrobial activity against Mycobacterium bovis BCG by resazurine microtiter assay in presence of 1 mg/liter CCCP. The class given is functional. Particulars: variant bovis BCG, Urine. The method in brief: (§4)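 Resazurin microdilution MIC (serial twofold dilutions, 8 days at 37°C plus 2 days after resazurin) run with a fixed subinhibitory level of efflux pump inhibitor (valinomycin, reserpine or CCCP) present throughout. Triplicate, repeated at least three times.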

For test [8], the system named is Mycobacterium tuberculosis. The test can be described thus: Antimicrobial activity against Mycobacterium bovis BCG harboring pPAZ23 carrying p27-p55 operon by resazurine microtiter assay. The settings on record: variant bovis BCG, Urine. The class given is functional. In a few lines:
as §3
In general terms: Alamar Blue is a resazurin reagent that responds to reducing activity.

Test [9] relates to Mycobacterium tuberculosis. Kind of test: Increase in intracellular redox potential in wild-type Mycobacterium bovis BCG assessed as increased accumulation of formazan at 5 mg/liter after 1 hr by MTT assay. The class given is functional, variant bovis BCG. In a few lines: as §2
(Tetrazolium dyes change colour on reduction, which living cells bring about.)

The test system of test [10] is Mycobacterium tuberculosis. The test can be described thus: Ratio of MIC for wild type Mycobacterium bovis BCG to MIC for wild type Mycobacterium bovis BCG in presence of 1 mg/liter CCCP. The class given is functional, variant bovis BCG.
In test [11] the test system is Mycobacterium tuberculosis. Kind of test: Antimicrobial activity against Mycobacterium bovis BCG by resazurine microtiter assay in presence of 0.1 mg/liter valinomycin. The class given is functional. Particulars: variant bovis BCG, Urine. The method in brief:
as §4

The test system of test [12] is Mycobacterium tuberculosis. The test can be described thus: Antimicrobial activity against Mycobacterium bovis BCG by resazurine microtiter assay in presence of 0.5 mg/liter reserpine. The class given is functional. The settings on record: variant bovis BCG, Urine. The method in brief: as §4
Test [13] deals with Mycobacterium tuberculosis. The test can be described thus: Decrease in intracellular redox potential in wild-type Mycobacterium bovis BCG assessed as decreased accumulation of formazan at 256 mg/liter after 1 hr by MTT assay. The class given is functional, variant bovis BCG. Also on record: scale not given: the % may be the effect or the level left. In a few lines: as §2

Values after ≈ are worked out from the molar mass of the structure shown. Active and inactive are the calls of the source. No cut-off for these calls is given here. Where a SMILES comes first, the peptide text is derived from it. Bridges are numbered along the chain shown (N, C = ends). [ ]: non-standard residue; d: D form. The star is where a group is joined. Ileψ(thiazoline)Cys = CC[C@H](C)[C@H](N)C1=N[C@H](C(=O)*)CS1; dOrn = NCCC[C@@H](N)C(=O)O

Broadly, the MIC is the lowest concentration found to suppress growth.

`Clc1ccc(COC(Cn2ccnc2)c2ccc(Cl)cc2Cl)cc1` (centres undefined) [ECONAZOLE]: the Ratio turned out to be 4 in [1] and 2 in test [2]. Moreover, the MIC amounted to 12.8 mg/L (≈ 33.5 µM) in test [3] and 6.4 mg/L (≈ 16.8 µM) in test [4].

Regarding `CC(C)/N=c1\cc2n(-c3ccc(Cl)cc3)c3ccccc3nc-2cc1Nc1ccc(Cl)cc1` [CLOFAZIMINE], in test [5], the result was inactive. In addition, the MIC in [3] and in [4] was 0.1 mg/L (≈ 0.211 µM) in each case.

For the molecule `CC(C)[C@@H]1NC(=O)[C@H](C)OC(=O)[C@@H](C(C)C)NC(=O)[C@@H](C(C)C)OC(=O)[C@H](C(C)C)NC(=O)[C@H](C)OC(=O)[C@@H](C(C)C)NC(=O)[C@@H](C(C)C)OC(=O)[C@H](C(C)C)NC(=O)[C@H](C)OC(=O)[C@@H](C(C)C)NC(=O)[C@@H](C(C)C)OC1=O` [VALINOMYCIN], the MIC in test [6] was determined as 0.4 mg/L (≈ 0.36 µM).

Consider `CN[C@H](CC(C)C)C(=O)N[C@H]1C(=O)N[C@@H](CC(N)=O)C(=O)N[C@H]2C(=O)N[C@H]3C(=O)N[C@H](C(=O)N[C@H](C(=O)O)c4cc(O)cc(O)c4-c4cc3ccc4O)[C@H](O)c3ccc(c(Cl)c3)Oc3cc2cc(c3O[C@@H]2O[C@H](CO)[C@@H](O)[C@H](O)[C@H]2O[C@H]2C[C@](C)(N)[C@H](O)[C@H](C)O2)Oc2ccc(cc2Cl)[C@H]1O` [VANCOMYCIN], for which the MIC in [7] amounted to 4 mg/L; in test [6], 4 mg/L (≈ 2.76 µM); in test [8], 8 mg/L (≈ 5.52 µM). Further, the Ratio in test [1] is recorded as 16; in test [2] it was 2.

Regarding `CC1=CC(=O)c2ccccc2C1=O` [MENADIONE], in [9], the “fold change (FC)” value is reported as 3.5.

For the molecule `CC[C@@H](CO)NCCN[C@@H](CC)CO` [ETHAMBUTOL], inhibition of growth in [6] (MIC) required 4 mg/L (≈ 19.6 µM).

Regarding `CO[C@@H]1[C@@H](OC(N)=O)[C@@H](O)[C@H](Oc2ccc3c(O)c(NC(=O)c4ccc(O)c(CC=C(C)C)c4)c(=O)oc3c2C)OC1(C)C` [NOVOBIOCIN], the MIC worked out at 4 mg/L in test [7], 8 mg/L in [11], 16 mg/L (≈ 26.1 µM) in test [6] and 8 mg/L in test [12]. Also, the Ratio in test [10] came to 4.

In the case of `CN(C)C(=O)/N=N/C(=O)N(C)C` [DIAMIDE], in [13], the Activity is recorded as 25%.

Turning to `CN(C)CCCN1c2ccccc2Sc2ccc(Cl)cc21` [CHLORPROMAZINE], 4 mg/L (≈ 12.5 µM) was the least that counted as inhibitory in [4] (MIC).

As for `CC[C@H](C)[C@H](N)C1=N[C@H](C(=O)N[C@@H](CC(C)C)C(=O)N[C@H](CCC(=O)O)C(=O)N[C@H](C(=O)N[C@H]2CCCCNC(=O)[C@H](CC(N)=O)NC(=O)[C@@H](CC(=O)O)NC(=O)[C@H](Cc3cnc[nH]3)NC(=O)[C@@H](Cc3ccccc3)NC(=O)[C@H]([C@@H](C)CC)NC(=O)[C@@H](CCCN)NC2=O)[C@@H](C)CC)CS1` [BACITRACIN] ({Ileψ(thiazoline)Cys}-L[dE]IK[dOrn]I[dF]H[dD]N; lactam 4-C), the MIC in test [7] and in test [6] was greater than 256 mg/L in each case.

As for `Oc1cc(Cl)ccc1Oc1ccc(Cl)cc1Cl` [TRICLOSAN], the MIC in [4] turned out to be 8 mg/L (≈ 27.6 µM).

`COC(=O)[C@H]1[C@H]2C[C@@H]3c4[nH]c5cc(OC)ccc5c4CCN3C[C@H]2C[C@@H](OC(=O)c2cc(OC)c(OC)c(OC)c2)[C@@H]1OC` [RESERPINE] gave an MIC in test [6] of 2 mg/L (≈ 3.29 µM).

In test [6], `O=[N+]([O-])c1cn2c(n1)OC[C@@H](OCc1ccc(OC(F)(F)F)cc1)C2` [PRETOMANID] had an MIC of 0.25 mg/L (≈ 0.696 µM).

Turning to `N#CC(C#N)=NNc1cccc(Cl)c1` [CARBONYL CYANIDE M-CHLOROPHENYLHYDRAZONE], 4 mg/L (≈ 19.5 µM) was the least that counted as inhibitory in test [6] (MIC).

`CO[C@H]1/C=C/O[C@@]2(C)Oc3c(C)c(O)c4c(O)c(c(/C=N/N5CCN(C)CC5)c(O)c4c3C2=O)NC(=O)/C(C)=C\C=C\[C@H](C)[C@H](O)[C@@H](C)[C@@H](O)[C@@H](C)[C@H](OC(C)=O)[C@@H]1C` [RIFAMPIN]: the MIC in test [7] is 0.0008 mg/L; in [11], 0.0016 mg/L; in test [6], 0.0032 mg/L (≈ 0.00389 µM); in test [12] it was 0.0016 mg/L; in test [8] it was 0.0032 mg/L (≈ 0.00389 µM). The Ratio in test [10] is 4.
